Assay results from ChEMBL document CHEMBL3286372, “Design, synthesis and structure-activity relationship of novel semi-synthetic flavonoids as antiproliferative agents” (2014).

Key:
Assay type in all cases: functional
[1] = Growth inhibition of human UO31 cells at 10 uM after 48 hrs by sulforhodamine B assay relative to control; details: UO-31, 48 h, read-out: GI
Outline: (§1)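 NCI-60 primary single-dose screen at 10 µM with continuous 48 h exposure. Cell viability/growth read by sulforhodamine B protein staining. Reported as percent growth inhibition relative to untreated cells.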

[2] = Growth inhibition of human SF295 cells at 10 uM after 48 hrs by sulforhodamine B assay relative to control; details: SF-295, 48 h, read-out: GI
Outline: (§2)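 NCI-60 primary screen at a single 10 µM dose. Continuous 48 h exposure, with growth or viability estimated by sulforhodamine B protein staining. Reported as percent growth inhibition of treated cells relative to untreated growth.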

U-251 = assay: Growth inhibition of human U251 cells at 10 uM after 48 hrs by sulforhodamine B assay relative to control; details: U-251, 48 h, read-out: GI; outline: as §1
NCI-H522 = assay: Growth inhibition of human NCI-H522 cells at 10 uM after 48 hrs by sulforhodamine B assay relative to control; details: NCI-H522, 48 h, read-out: GI; outline: as §2
[3] = Growth inhibition of human HOP92 cells at 10 uM after 48 hrs by sulforhodamine B assay relative to control; details: HOP-92, 48 h, read-out: GI
Outline: (§3)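 NCI-60 primary screen at a single dose of 10 µM with 48 h continuous exposure. Growth or viability read by sulforhodamine B protein staining and expressed as percent growth inhibition versus untreated cells.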

HCT-116 = assay: Growth inhibition of human HCT116 cells at 10 uM after 48 hrs by sulforhodamine B assay relative to control; details: HCT-116, 48 h, read-out: GI; outline: as §3
MCF7 = assay: Growth inhibition of human MCF7 cells at 10 uM after 48 hrs by sulforhodamine B assay relative to control; details: MCF7, 48 h, read-out: GI; outline: as §3
[4] = Growth inhibition of human MOLT4 cells at 10 uM after 48 hrs by sulforhodamine B assay relative to control; details: MOLT-4, 48 h, read-out: GI; outline: as §2
[5] = Growth inhibition of human SF539 cells at 10 uM after 48 hrs by sulforhodamine B assay relative to control; details: SF-539, 48 h, read-out: GI; outline: as §2
RPMI-8226 = assay: Growth inhibition of human RPMI8226 cells at 10 uM after 48 hrs by sulforhodamine B assay relative to control; details: RPMI-8226, 48 h, read-out: GI; outline: as §2
SR = assay: Growth inhibition of human SR cells at 10 uM after 48 hrs by sulforhodamine B assay relative to control; details: read-out: GI; outline: as §2
CAKI-1 = assay: Growth inhibition of human CAKI-1 cells at 10 uM after 48 hrs by sulforhodamine B assay relative to control; details: CAKI-1, 48 h, read-out: GI; outline: as §3
T47D = assay: Growth inhibition of human T47D cells at 10 uM after 48 hrs by sulforhodamine B assay relative to control; details: read-out: GI; outline: as §2
CCRF-CEM = assay: Growth inhibition of human CCRF-CEM cells at 10 uM after 48 hrs by sulforhodamine B assay relative to control; details: read-out: GI; outline: as §3
SK-MEL-2 = assay: Growth inhibition of human SK-MEL-2 cells at 10 uM after 48 hrs by sulforhodamine B assay relative to control; details: SK-MEL-2, 48 h, read-out: GI; outline: as §2
SW-620 = assay: Growth inhibition of human SW620 cells at 10 uM after 48 hrs by sulforhodamine B assay relative to control; details: SW-620, 48 h, read-out: GI; outline: as §2
[6] = Growth inhibition of human NCI-ADR-RES cells at 10 uM after 48 hrs by sulforhodamine B assay relative to control; details: read-out: GI; outline: as §2
NCI-H460 = assay: Growth inhibition of human NCI-H460 cells at 10 uM after 48 hrs by sulforhodamine B assay relative to control; details: NCI-H460, 48 h, read-out: GI; outline: as §2
786-0 = assay: Growth inhibition of human 786-0 cells at 10 uM after 48 hrs by sulforhodamine B assay relative to control; details: 786-0, 48 h, read-out: GI; outline: as §3
HL-60(TB) = assay: Growth inhibition of human HL-60(TB) cells at 10 uM after 48 hrs by sulforhodamine B assay relative to control; details: HL-60, 48 h, read-out: GI
Outline: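 Single-dose primary screen at 10 µM across the NCI 60 panel, 48 h continuous exposure. Growth estimated by sulforhodamine B protein staining and reported as percentage growth inhibition relative to untreated control.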

NCI-H23 = assay: Growth inhibition of human NCI-H23 cells at 10 uM after 48 hrs by sulforhodamine B assay relative to control; details: NCI-H23, 48 h, read-out: GI; outline: as §2
IGROV-1 = assay: Growth inhibition of human IGROV1 cells at 10 uM after 48 hrs by sulforhodamine B assay relative to control; details: IGROV-1, 48 h, read-out: GI; outline: as §3
[7] = Growth inhibition of human OVCAR8 cells at 10 uM after 48 hrs by sulforhodamine B assay relative to control; details: OVCAR-8, 48 h, read-out: GI; outline: as §2
K562 = assay: Growth inhibition of human K562 cells at 10 uM after 48 hrs by sulforhodamine B assay relative to control; details: K562, 48 h, read-out: GI; outline: as §3
[8] = Growth inhibition of human OVCAR3 cells at 10 uM after 48 hrs by sulforhodamine B assay relative to control; details: OVCAR-3, 48 h, read-out: GI; outline: as §2
[9] = Growth inhibition of human LOXIMVI cells at 10 uM after 48 hrs by sulforhodamine B assay relative to control; details: LOX IMVI, read-out: GI; outline: as §3
PC-3 = assay: Growth inhibition of human PC3 cells at 10 uM after 48 hrs by sulforhodamine B assay relative to control; details: PC-3, 48 h, read-out: GI; outline: as §2
MDA-MB-435 = assay: Growth inhibition of human MDA-MB-435 cells at 10 uM after 48 hrs by sulforhodamine B assay relative to control; details: MDA-MB-435, 48 h, read-out: GI; outline: as §3
MDA-MB-468 = assay: Growth inhibition of human MDA-MB-468 cells at 10 uM after 48 hrs by sulforhodamine B assay relative to control; details: MDA-MB-468, 48 h, read-out: GI; outline: as §2
TK-10 = assay: Growth inhibition of human TK10 cells at 10 uM after 48 hrs by sulforhodamine B assay relative to control; details: TK-10, 48 h, read-out: GI; outline: as §1
[10] = Growth inhibition of human RXF393 cells at 10 uM after 48 hrs by sulforhodamine B assay relative to control; details: RXF 393, 48 h, read-out: GI; outline: as §2
[11] = Growth inhibition of human UACC257 cells at 10 uM after 48 hrs by sulforhodamine B assay relative to control; details: UACC-257, 48 h, read-out: GI; outline: as §1
HT-29 = assay: Growth inhibition of human HT-29 cells at 10 uM after 48 hrs by sulforhodamine B assay relative to control; details: HT-29, 48 h, read-out: GI; outline: as §3
Malme-3M = assay: Growth inhibition of human MALME-3M cells at 10 uM after 48 hrs by sulforhodamine B assay relative to control; details: read-out: GI; outline: as §3
[12] = Growth inhibition of human OVCAR4 cells at 10 uM after 48 hrs by sulforhodamine B assay relative to control; details: OVCAR-4, 48 h, read-out: GI; outline: as §2
[13] = Growth inhibition of human BT549 cells at 10 uM after 48 hrs by sulforhodamine B assay relative to control; details: BT-549, 48 h, read-out: GI; outline: as §3
SK-MEL-5 = assay: Growth inhibition of human SK-MEL-5 cells at 10 uM after 48 hrs by sulforhodamine B assay relative to control; details: SK-MEL-5, 48 h, read-out: GI; outline: as §2
[14] = Growth inhibition of human HCT15 cells at 10 uM after 48 hrs by sulforhodamine B assay relative to control; details: HCT-15, 48 h, read-out: GI; outline: as §3

Row | Compound | inhibition of growth at 10 µM [2] [%] | inhibition of growth at 10 µM (U-251) [%] | inhibition of growth at 10 µM (NCI-H522) [%] | inhibition of growth at 10 µM (HCT-116) [%] | inhibition of growth at 10 µM (MCF7) [%] | inhibition of growth at 10 µM [4] [%] | inhibition of growth at 10 µM (RPMI-8226) [%] | inhibition of growth at 10 µM (SR) [%] | inhibition of growth at 10 µM (CAKI-1) [%] | inhibition of growth at 10 µM (T47D) [%] | inhibition of growth at 10 µM (CCRF-CEM) [%] | inhibition of growth at 10 µM (SK-MEL-2) [%] | inhibition of growth at 10 µM (SW-620) [%] | inhibition of growth at 10 µM [6] [%] | inhibition of growth at 10 µM (HL-60(TB)) [%] | inhibition of growth at 10 µM [8] [%] | inhibition of growth at 10 µM [9] [%] | inhibition of growth at 10 µM (PC-3) [%] | inhibition of growth at 10 µM (MDA-MB-435) [%] | inhibition of growth at 10 µM (MDA-MB-468) [%] | also measured
1 | COc1ccc(-c2cc(=O)c3c(OC)c4ccoc4cc3o2)cc1 | 60 | 62 |  |  |  |  |  |  |  |  |  |  |  |  |  |  |  |  |  |  | inhibition of growth at 10 µM [1]: 62%
2 | COc1ccc(/C=C/c2cc(=O)c3c(OC)c4ccoc4c(Br)c3o2)cc1 |  |  | 62 |  |  |  |  |  |  |  |  |  |  |  |  |  |  |  |  |  | 
3 | C=CCOc1cc2oc(-c3ccc(OC)cc3)cc(=O)c2c(OC)c1C=O |  |  |  |  |  |  |  |  |  |  |  |  |  |  |  |  |  |  |  |  | inhibition of growth at 10 µM [3]: 66%
4 | COc1ccc(/C=C2\Oc3c(c(OC)c4ccoc4c3Br)C2=O)cc1 |  |  |  | 62 | 60 | 67 | 71 | 60 | 61 |  |  |  |  |  |  |  |  |  |  |  | inhibition of growth at 10 µM [5]: 60%
5 | COc1c(C(=O)/C=C/c2ccc(Cl)cc2)c(O)cc2occc12 |  |  |  |  | 64 |  | 66 | 63 |  | 67 | 60 |  |  |  |  |  |  |  |  |  | 
6 | C=CCOc1cc2oc(-c3ccc(Cl)cc3)cc(=O)c2c(OC)c1C=O |  | 68 | 93 | 89 | 85 |  | 96 |  |  | 72 |  | 75 | 69 | 78 | 75 | 81 | 99 | 76 | 73 | 91 | inhibition of growth at 10 µM (NCI-H460): 61%; inhibition of growth at 10 µM (786-0): 65%; inhibition of growth at 10 µM (NCI-H23): 61%; inhibition of growth at 10 µM (IGROV-1): 62%; inhibition of growth at 10 µM [1]: 74%; inhibition of growth at 10 µM [7]: 66%; inhibition of growth at 10 µM (K562): 76%; inhibition of growth at 10 µM [3]: 97%; inhibition of growth at 10 µM (TK-10): 73%
7 | COc1c2c(c(Br)c3occc13)O/C(=C\c1ccc(Cl)cc1)C2=O | 67 | 62 | 64 | 83 | 79 | 85 | 91 | 82 | 80 | 60 | 79 | 84 | 63 | 61 | 74 | 67 | 65 | 69 | 82 | 80 | inhibition of growth at 10 µM [10]: 78%; inhibition of growth at 10 µM [11]: 61%; inhibition of growth at 10 µM (HT-29): 63%; inhibition of growth at 10 µM (Malme-3M): 65%
8 | COc1c2ccoc2c(Br)c2oc(-c3ccc(Cl)cc3)cc(=O)c12 |  |  |  |  |  |  |  |  |  |  |  |  |  |  |  |  |  |  |  |  | inhibition of growth at 10 µM [12]: 72%
9 | COc1c2c(c(Br)c3occc13)O/C(=C\c1ccccc1)C2=O | 65 | 73 | 62 | 77 | 84 | 85 | 94 | 79 | 87 |  | 79 | 88 | 60 | 79 | 64 | 86 | 65 | 66 | 74 | 93 | inhibition of growth at 10 µM [13]: 66%; inhibition of growth at 10 µM [10]: 93%; inhibition of growth at 10 µM (NCI-H460): 83%; inhibition of growth at 10 µM (NCI-H23): 78%; inhibition of growth at 10 µM [7]: 70%; inhibition of growth at 10 µM (SK-MEL-5): 67%; inhibition of growth at 10 µM [5]: 75%; inhibition of growth at 10 µM (HT-29): 72%; inhibition of growth at 10 µM [14]: 60%; inhibition of growth at 10 µM (TK-10): 61%
10 | COc1ccc(/C=C/c2oc3c(OC)c4occc4c(OC)c3c(=O)c2CN2CCOCC2)cc1 |  |  |  |  |  | 66 | 61 |  |  |  | 87 |  |  |  |  |  |  |  |  |  | inhibition of growth at 10 µM (SK-MEL-5): 84%
